Data from ChEMBL document CHEMBL4602700, “Discovery of WD Repeat-Containing Protein 5 (WDR5)-MYC Inhibitors Using Fragment-Based Methods and Structure-Based Design” (J Med Chem, 2020).
Activity calls are given as the source filed them. The calls are words filed in the database; no cut-off is given here.

Columns and labels:
[1] = target: T1, WD repeat-containing protein 5 (Homo sapiens, UniProt P61964); experiment: Binding affinity to recombinant human His/FLAG-tagged WDR5 (22 to 334 residues) expressed in Escherichia coli expression system using FITC-AHx-SEEEIDVVSV as substrate by fluorescence polarization assay
[2] = target: T1, WD repeat-containing protein 5; experiment: Inhibition of WDR5 in human HEK293T cells assessed as reduction in WDR5-MYC interaction at 5 uM incubated for 24 hrs by immunoprecipitation analysis; assay type: cell-based; conditions: HEK-293T
Summary of the method: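 Intact HEK293 cells (WDR5-FLAG/c-MYC-HA) at ~70% confluence, PBS-washed, treated 24 h with 5 μM compound in OptiMEM; lysates α-FLAG immunoprecipitated overnight at 4 °C, MYC co-precipitation immunoblotted, input blotted for MYC levels; normalized to vehicle; minimum two biological repeats.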

[3] = target: MLL1-ASH2L/RbBP5/WDR5/DPY30 (Homo sapiens) (UniProt P61964+Q03164+Q9UBL3+Q15291+Q9C005); experiment: Inhibition of MLL1/WDR5/RBBP5/ASH2L/DPY30 complex (unknown origin) assessed as reduction in histone methyltransferase activity; assay type: protein assay
[4] = target: T1, WD repeat-containing protein 5; experiment: Inhibition of N-terminal FLAG-tagged human full-length WDR5 expressed in HEK293T cells harboring human C-terminal HA-tagged c-MYC assessed as reduction in WDR5-MYC interaction at 50 uM by immunoprecipitation analysis; conditions: HEK-293T
[5] = target: T1, WD repeat-containing protein 5; experiment: Inhibition of N-terminal FLAG-tagged human full-length WDR5 expressed in HEK293T cells harboring human C-terminal HA-tagged c-MYC assessed as reduction in MYC recruitment C7orf40 binding site at 20 uM incubated for 10 hrs by chromatin immunoprecipitation analysis; assay type: cell-based; conditions: HEK-293T
Summary of the method: (§1)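 HEK293 cells expressing HA-MYC and GFP grown to ~70% confluence, PBS-washed, treated 10 h in OptiMEM. Crosslinked 1% formaldehyde 10 min at room temperature, quenched with 125 mM glycine. Sonicated chromatin, α-HA ChIP; qPCR percent input against a 30-fold dilution of decrosslinked chromatin. One-tailed t-test; minimum three independent biological repeats.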

[6] = target: T1, WD repeat-containing protein 5; experiment: Inhibition of N-terminal FLAG-tagged human full-length WDR5 expressed in HEK293T cells harboring human C-terminal HA-tagged c-MYC assessed as reduction in MYC recruitment RNPS1 binding site at 20 uM incubated for 10 hrs by chromatin immunoprecipitation analysis; assay type: cell-based; conditions: HEK-293T; summary of the method: as §1
[7] = target: T1, WD repeat-containing protein 5; experiment: Inhibition of N-terminal FLAG-tagged human full-length WDR5 expressed in HEK293T cells harboring human C-terminal HA-tagged c-MYC assessed as reduction in MYC recruitment RPS14 binding site at 20 uM incubated for 10 hrs by chromatin immunoprecipitation analysis; assay type: cell-based; conditions: HEK-293T; summary of the method: as §1
[8] = target: T1, WD repeat-containing protein 5; experiment: Inhibition of N-terminal FLAG-tagged human full-length WDR5 expressed in HEK293T cells harboring human C-terminal HA-tagged c-MYC assessed as reduction in MYC recruitment RPL5 binding site at 20 uM incubated for 10 hrs by chromatin immunoprecipitation analysis; assay type: cell-based; conditions: HEK-293T; summary of the method: as §1
[9] = target: T1, WD repeat-containing protein 5; experiment: Inhibition of N-terminal FLAG-tagged human full-length WDR5 expressed in HEK293T cells harboring human C-terminal HA-tagged c-MYC assessed as reduction in MYC recruitment ZFPM1 binding site at 20 uM incubated for 10 hrs by chromatin immunoprecipitation analysis; assay type: cell-based; conditions: HEK-293T; summary of the method: as §1
[10] = target: T1, WD repeat-containing protein 5; experiment: Inhibition of N-terminal FLAG-tagged human full-length WDR5 expressed in HEK293T cells harboring human C-terminal HA-tagged c-MYC assessed as reduction in MYC recruitment […] binding site at 20 uM incubated for 10 hrs by chromatin immunoprecipitation analysis; assay type: cell-based; conditions: HEK-293T; summary of the method: as §1

O=S(=O)(Nc1cn(C(C2CC2)C2CC2)cn1)c1cc(Br)cc(Cl)c1O
Kd [1]: 1.2 µM

O=S(=O)(Nc1cnn(C2CCCC2)c1)c1cc(Br)cc(Cl)c1O
inhibition [2]: inactive
inhibition [3]: Active
inhibition [4]: Active

O=S(=O)(Nc1cn(C2CCCC2)cn1)c1cc(Br)cc(Cl)c1O
Kd [1]: 0.4 µM
inhibition [2]: Active
inhibition [4]: Active

CCOC(=O)c1nc(NS(=O)(=O)c2cc(Br)cc(Cl)c2O)cn1C1CCCC1
inhibition [2]: Active
inhibition [3]: Active
inhibition [4]: Active

O=S(=O)(Nc1nc2ccccc2s1)c1cc(Br)cc(Cl)c1O
Kd [1]: 32 µM

CS(=O)(=O)c1nc(NS(=O)(=O)c2cc(Br)cc(Cl)c2O)cn1C1CCCC1
inhibition [2]: Active
inhibition [5]: Active
inhibition [6]: Active
inhibition [7]: Active
inhibition [8]: Active
inhibition [9]: inactive
inhibition [10]: inactive
inhibition [3]: Active
inhibition [4]: Active

CNC(=O)c1nc(NS(=O)(=O)c2cc(Br)cc(Cl)c2O)cn1C1CCCC1
inhibition [2]: Active
inhibition [3]: Active
inhibition [4]: Active

O=S(=O)(Nc1cn(CC2CCCO2)cn1)c1cc(Br)cc(Cl)c1O (configuration not stated)
Kd [1]: 8 µM

O=C(c1nc(NS(=O)(=O)c2cc(Br)cc(Cl)c2O)cn1C1CCCC1)N1CCC(C2CCCN2)CC1 (configuration not stated)
Kd [1]: 5 µM

O=S(=O)(Nc1cn(C2CCNC2)cn1)c1cc(Br)cc(Cl)c1O (configuration not stated)
Kd [1]: 11 µM

O=S(=O)(Nc1cn(CC2CC2)cn1)c1cc(Br)cc(Cl)c1O
Kd [1]: 2.1 µM
